Data taken from ChEMBL document CHEMBL1165858, “Synthesis and biological evaluation of beta-chloro vinyl chalcones as inhibitors of TNF-alpha and IL-6 with antimicrobial activity” (Eur J Med Chem, 2010).
Values after ≈ are worked out from the molar mass of the structure shown. Active and inactive are the calls of the source. The rule behind the calls is not given here.

Key:
[1] = system: Proteus vulgaris; assay: Antibacterial activity against Proteus vulgaris NCIM 2813 after 24 hrs by disc diffusion method; type: functional; settings: for MIC: Proteus vulgaris, NCIM 2813, 24 h
Outline: (§1)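 Paper disc diffusion (6.25 mm Whatman no.1 discs, dry-heat sterilized at 140 °C for 1 h) loaded with compounds at different concentrations in DMSO. Discs were placed in triplicate on nutrient agar seeded with fresh bacterial culture and incubated at 37 °C for 24 h, with solvent and growth controls. Zones of inhibition (mm) and MIC, the concentration completely inhibiting growth, were recorded.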

[2] = system: THP-1; assay: Antiinflammatory activity in human THP1 cells assessed as inhibition of LPS-induced TNFalpha secretion at 10 uM treated 30 mins before LPS challenge measured after 24 hrs by ELISA relative to control; type: functional
Outline: (§2)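 THP-1 cells were grown in RPMI 1640 with 10% FBS and penicillin/streptomycin, then differentiated with PMA. Compound or vehicle (0.5% DMSO) was added for 30 min at 37 °C, followed by LPS (E. coli 0127:B8, final 1 µg/mL). After 24 h at 37 °C in 5% CO2, TNF-α and IL-6 in the supernatants were quantified by ELISA. Values are the mean of n = 2.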

[3] = system: Staphylococcus aureus; assay: Antibacterial activity against Staphylococcus aureus NCIM 2120 after 24 hrs by disc diffusion method; type: functional; settings: for MIC: Staphylococcus aureus, NCIM 2120, 24 h; outline: as §1
[4] = system: Aspergillus fumigatus; assay: Antibacterial activity against Aspergillus fumigatus NCIM 902 after 72 hrs by disc diffusion method; type: functional; settings: for MIC: Aspergillus fumigatus, NCIM 902, 72 h
Outline: (§3)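 Agar disc diffusion against fungi. Fungi were maintained on potato dextrose agar at (25 ± 2) °C for five days before use. Compounds were dissolved in DMSO (10 mg/mL initial solutions) and loaded on discs placed on freshly seeded plates alongside a solvent control disc. Plates were held at 4 °C for 24 h for diffusion, then incubated at 37 ± 5 °C for 72 h. Zones of inhibition (mm) and MICs were recorded.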

[5] = system: Escherichia coli; assay: Antibacterial activity against Escherichia coli NCIM 2065 after 24 hrs by disc diffusion method; type: functional; settings: for MIC: Escherichia coli, NCIM 2065, 24 h; outline: as §1
[6] = system: Penicillium chrysogenum; assay: Antibacterial activity against Penicillium chrysogenum NCIM 707 after 72 hrs by disc diffusion method; type: functional; settings: for MIC: Penicillium chrysogenum, NCIM 707, 72 h; outline: as §3
[7] = system: THP-1; assay: Antiinflammatory activity in human THP1 cells assessed as inhibition of LPS-induced IL-6 secretion at 10 uM treated 30 mins before LPS challenge measured after 24 hrs by ELISA relative to control; type: functional; outline: as §2
[8] = Cytotoxicity against […] at 10 uM; type: cell-based
[9] = system: Klebsiella pneumoniae; assay: Antibacterial activity against Klebsiella pneumoniae NCIM 5082 after 24 hrs by disc diffusion method; type: functional; settings: for MIC: Klebsiella pneumoniae, NCIM 5082, 24 h; outline: as §1
[10] = system: Bacillus subtilis; assay: Antibacterial activity against Bacillus subtilis NCIM 2546 after 24 hrs by disc diffusion method; type: functional; settings: for MIC: Bacillus subtilis, NCIM 2546, 24 h; outline: as §1
[11] = system: Candida albicans; assay: Antibacterial activity against Candida albicans NCIM 3100 at > 100 […] after 72 hrs by disc diffusion method; type: functional, organism-based
[12] = system: Trichoderma viride; assay: Antibacterial activity against Trichoderma viride TT after 72 hrs by disc diffusion method; type: functional; settings: for MIC: Trichoderma viride, TT, 72 h; outline: as §3
[13] = system: Aspergillus niger; assay: Antibacterial activity against Aspergillus niger NCIM 545 after 72 hrs by disc diffusion method; type: functional; settings: for MIC: Aspergillus niger, NCIM 545, 72 h; outline: as §3
[14] = system: Aspergillus niger; assay: Antibacterial activity against Aspergillus niger NCIM 545 at > 100 […] after 72 hrs by disc diffusion method; type: functional, organism-based
[15] = system: Penicillium chrysogenum; assay: Antibacterial activity against Penicillium chrysogenum NCIM 707 at > 100 […] after 72 hrs by disc diffusion method; type: functional, organism-based
[16] = system: Candida albicans; assay: Antibacterial activity against Candida albicans NCIM 3100 after 72 hrs by disc diffusion method; type: functional; outline: as §3
[17] = system: Proteus vulgaris; assay: Antibacterial activity against Proteus vulgaris NCIM 2813 at > 100 […] after 24 hrs by disc diffusion method; type: functional, organism-based
[18] = system: Bacillus subtilis; assay: Antibacterial activity against Bacillus subtilis NCIM 2546 at > 100 […] after 24 hrs by disc diffusion method; type: functional, organism-based
[19] = system: Escherichia coli; assay: Antibacterial activity against Escherichia coli NCIM 2065 at > 100 […] after 24 hrs by disc diffusion method; type: functional, organism-based

Row | Compound | inhibition zone (IZ) [1] [mm] | MIC [1] [µg/mL] | inhibition at 10 µM [2] [%] | inhibition zone (IZ) [3] [mm] | MIC [3] [µg/mL] | inhibition zone (IZ) [4] [mm] | MIC [4] [µg/mL] | inhibition zone (IZ) [5] [mm] | MIC [5] [µg/mL] | inhibition zone (IZ) [6] [mm] | MIC [6] [µg/mL] | inhibition at 10 µM [7] [%] | Activity [8] | inhibition zone (IZ) [9] [mm] | MIC [9] [µg/mL] | inhibition zone (IZ) [10] [mm] | MIC [10] [µg/mL] | MIC [11] | inhibition zone (IZ) [12] [mm] | MIC [12] [µg/mL] | other results
1 | COc1cc(O)c(C(=O)/C=C/C=C(\Cl)c2ccccc2Cl)c(OC)c1 | 20 | 25 (≈ 65.9 µM) | 17 | 16 | 50 (≈ 132 µM) | 14 | 50 (≈ 132 µM) | 14 | 50 (≈ 132 µM) | 16 | 50 (≈ 132 µM) | 43 | Non-toxic | 18 | 25 (≈ 65.9 µM) | 16 | 50 (≈ 132 µM) | inactive | 14 | 50 (≈ 132 µM) | inhibition zone (IZ) [13]: 16 mm; MIC [13]: 50 µg/mL (≈ 132 µM)
2 | COc1cc(O)c(C(=O)/C=C/C=C(\Cl)c2ccc(C)cc2)c(OC)c1 | 19 | 25 (≈ 69.7 µM) | 17 | 16 | 50 (≈ 139 µM) | 10 |  | 12 |  |  |  | 36 | Non-toxic | 18 | 25 (≈ 69.7 µM) | 15 | 50 (≈ 139 µM) | inactive | 13 |  | MIC [14]: inactive; MIC [15]: inactive
3 | COc1cc(O)c(C(=O)/C=C/C=C(\Cl)c2ccc(Br)cc2)c(OC)c1 | 12 |  | 8 | 14 | 50 (≈ 118 µM) | 20 | 25 (≈ 59 µM) | 15 | 50 (≈ 118 µM) | 18 | 25 (≈ 59 µM) | 58 | Non-toxic | 20 | 25 (≈ 59 µM) | 18 | 25 (≈ 59 µM) |  | 18 | 25 (≈ 59 µM) | inhibition zone (IZ) [16]: 14 mm; MIC ([16]; Candida albicans, NCIM 3100, 72 h): 25 µg/mL (≈ 59 µM); inhibition zone (IZ) [13]: 14 mm; MIC [13]: 50 µg/mL (≈ 118 µM)
4 | COc1cc(O)c(C(=O)/C=C/C=C(\Cl)c2ccc(Cl)cc2Cl)c(OC)c1 | 19 | 25 (≈ 60.4 µM) | 0 | 19 | 25 (≈ 60.4 µM) | 17 | 50 (≈ 121 µM) | 14 | 50 (≈ 121 µM) | 17 | 25 (≈ 60.4 µM) | 67 | Non-toxic | 15 | 50 (≈ 121 µM) | 17 | 50 (≈ 121 µM) |  | 18 | 25 (≈ 60.4 µM) | inhibition zone (IZ) [16]: 10 mm; inhibition zone (IZ) [13]: 10 mm
5 | COc1ccc(/C(Cl)=C/C=C/C(=O)c2c(O)cc(OC)cc2OC)c(OC)c1 |  |  | 0 | 14 | 50 (≈ 124 µM) | 10 |  |  |  | 14 | 50 (≈ 124 µM) | 33 | Non-toxic | 13 |  |  |  | inactive | 10 |  | MIC [14]: inactive; MIC [17]: inactive; MIC [18]: inactive; MIC [19]: inactive
6 | GENTAMICIN [listing 1 of 2 here] |  |  |  |  |  |  |  |  |  |  |  |  | Non-toxic |  |  |  |  |  |  |  | 
7 | GENTAMICIN [listing 2 of 2 here] | 18 |  |  |  |  |  |  |  |  |  |  |  |  | 22 |  | 24 |  |  |  |  | 
